Only a sample is shown.
Apaf-1 act: activators of human Apaf-1 apoptosome | O14727 | activity change, negative = activation, % at 20 µM | Apaf-1 apoptosome caspase-3 activation, DEVD-Rh110 fluorescence; hits give low values | hit rate 0.31% among 330,000 | AID 489031;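 active = activity change at or below -40% at 20 µM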
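Material: biochemical Apaf-1 apoptosome reconstitution; Medium: 20 mM HEPES buffer, pH 7.5, containing CHAPS and BSA; Reagent: dATP, cytochrome c, and (Z-DEVD)2-Rh110 caspase-3 substrate; Times: 30 min preincubation, 50 min reaction, room temperature; Signal: Rh110 fluorescence, excitation 480 nm, emission 540 nm; Measure: Caspase-3 activity via Apaf-1.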
Rh110 act interf: counter-screen for Apaf-1 activators: fluorescence interference. fluorescence interference (activity change), % at 20 µM, hits read low. 980 tested, under 10 active. shares compounds with Apaf-1 act. Rh110 fluorescence interference, quenched caspase reaction, Ex480/Em540. AID 504616;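 active = mean activity change at or below -40% when tested at 20 µM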
Apaf-1 act conf: Apaf-1 (human) activation, single-dose confirmed | shares compounds with Apaf-1 act | reconstituted apoptosome caspase-3 activity, DEVD-Rh110 fluorescence; hits give low values | activity change, negative = activation, % at 20 µM | hit rate 5% among 980;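 active = mean activity change at or below -40%, meaning activation of 40% or more, at 20 µM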
Each line names hits and unclear results; the compound was inactive in the other large screens (follow-up assays come after a bar, where shown).

Cn1c(=O)c2cc(NCc3ccccc3)nnc2n(C)c1=O	none
CC(C)(C)NC(=O)CC1C(=O)NCCN1Cc1c(F)cccc1Cl (stereo unspecified)	Apaf-1 act -41 | Rh110 act interf inactive | Apaf-1 act conf inactive
CNc1cc(C)c(C#N)c2nc3ccccc3n12	Apaf-1 act -58.1 | Rh110 act interf inactive | Apaf-1 act conf inactive
O=C(CSc1ccc(-c2ccc3c(c2)OCO3)nn1)Nc1nccs1	Apaf-1 act -45.3 | Rh110 act interf inactive | Apaf-1 act conf inactive
Cc1ccc(C)c(S(=O)(=O)NCc2ccc(C(=O)N3CCOCC3)cc2)c1	Apaf-1 act -47 | Rh110 act interf inactive | Apaf-1 act conf inactive
NC(=O)c1ccc(N=C2C(=O)Nc3ccc([N+](=O)[O-])cc32)cc1	none
CCc1ccc(OCC(O)CN2CCC(CN3C(=O)c4cccc5cccc(c45)C3=O)CC2)cc1 (stereo unspecified)	none
COC(=O)C1=C(C)N(Cc2ccccc2)C(=NCc2ccc3c(c2)OCO3)N[C@H]1c1ccccc1	none
O=C1CCN(Cc2ccccc2)C=C1c1ccc(Cl)cc1	none
O=C(CCc1ccccc1)Nc1ccc(NC(=O)c2ccco2)cc1	Apaf-1 act -192.7 | Rh110 act interf inactive | Apaf-1 act conf inactive
COc1ccc(/C=N/Nc2cc(N3CCCC3)nc(N3CCCC3)n2)cc1	none
NC1=NC[C@H](Cc2ccccc2)N1CCc1cc(C(F)(F)F)cc(C(F)(F)F)c1	none
COc1cccc2nc3cc(C)c(C)cc3nc12	none
O=C(NCc1ccc2c(c1)OCO2)c1ccc2snnc2c1	Apaf-1 act -181.2 | Rh110 act interf inactive | Apaf-1 act conf inactive
CCOc1ccc(-c2nnc(-c3ccncc3)o2)cc1	Apaf-1 act -421 | Rh110 act interf inactive | Apaf-1 act conf inactive
CCCC(CCC)C(=O)O	none
COc1cc(/C=C2\C(=O)N(CCC#N)N=C2C)c(Br)cc1OC(C)C	none
O=C(COC(=O)c1ccccc1)NCC1CCCO1 (stereo unspecified)	none
COc1ccc(NC(=O)[C@@H]2[C@@H]3C(=O)N(C4CCCCC4)C(=O)[C@@H]3C3c4ccccc4C=CN32)cc1 (stereo partly specified)	none
CC1=NN(c2ccc(S(=O)(=O)O)cc2Cl)C(=O)C1	none
CN1CCc2cccc3c2C1Cc1ccc(O)c(O)c1-3 (stereo unspecified)	none
COc1ccc(N2CCN(C(=O)Cc3ccc(OC)c(OC)c3)CC2)cc1	Apaf-1 act -535 | Rh110 act interf inactive | Apaf-1 act conf inactive
C=CCn1c(SCC(=O)NCCc2ccccc2)nnc1C1CC1	none
CCOC(=O)C1=C(COC(=O)c2ccc([N+](=O)[O-])s2)NC(=O)NC1C (stereo unspecified)	none
CC1Cc2ccccc2N1CC(=O)Nc1ccc(S(=O)(=O)N(C)C)cc1 (stereo unspecified)	Apaf-1 act -444.1 | Rh110 act interf inactive | Apaf-1 act conf inactive
CC(C)(C)c1ccc(S(=O)(=O)/N=C2\C=C(NS(=O)(=O)c3ccccc3)C(=O)c3ccccc32)cc1	none
O=C(CO/N=C/c1ccc(OC(F)F)cc1)NC1CCCC1	Apaf-1 act -453.5 | Rh110 act interf inactive | Apaf-1 act conf inactive
Clc1ccc(N=c2ssnc2Cl)nc1	none
C/C(=N\NC(=O)Cn1ccc(C(F)(F)F)n1)c1ccc2c(c1)OCO2	Apaf-1 act -134.3 | Rh110 act interf inactive | Apaf-1 act conf inactive
COc1ccc(CCn2c(N)c(C#N)c3nc4ccccc4nc32)cc1OC	none
CC(=O)N(C)C1=C(N2CCOCC2)C(=O)c2ccccc2C1=O	none
Cc1ccc(S(=O)(=O)N(C)C)cc1NC(=O)c1ccccc1SCC(=O)N1CCCC1	none
CCN1CCN(Cc2ccc(NC(=O)c3cc(NC(=O)C(=O)c4c[nH]c5ccccc45)cc(OC)c3)cc2C(F)(F)F)CC1	none
Cc1ccc(S(=O)(=O)/N=C2\C=C(Nc3ccc(O)cc3)C(=O)c3ccccc32)cc1	none
COC(=O)CCCC1=CC2=C(c3ccccc3)C(=O)C(C)(OC(=O)C3CCCC3)C(=O)C2=CN1CC(C)C (stereo unspecified)	none
Cc1ccc(-c2ccc(/C=N/N=C3/NC(=O)C(CC(=O)O)S3)o2)c([N+](=O)[O-])c1 (stereo unspecified)	none
Cc1cc([N+](=O)[O-])c(C)cc1-c1ccc(/C=N/NC(=O)c2cccnc2)o1	none
CC1=NN(c2ccccc2)C(=O)/C1=C\c1cn(CCC#N)nc1-c1ccc(Cl)cc1	none
Cc1ccc(C)c(NC(=O)/C(C#N)=C/c2ccc(Sc3nncn3C)c([N+](=O)[O-])c2)c1	Apaf-1 act -217
Cc1cccc(C)c1OCc1cc(C(=O)NCC2CCCCC2)no1	Apaf-1 act -57 | Rh110 act interf inactive | Apaf-1 act conf inactive
COC(=O)C1=C(C)N(Cc2ccccc2)C(=NCc2cc(OC)c(OC)c(OC)c2)N[C@H]1CCc1ccccc1	none
N#Cc1c(N)n(-c2ccccc2N)c2nc3ccccc3nc12	none
COc1ccc(-n2nc3cc(N)c(Br)cc3n2)cc1	none
CN1CCN(CCCNC(=O)c2cc3c(-c4ccc(Cl)cc4)nn(C)c3s2)CC1	none
CCc1ccc2nc(N(CCCN(C)C)C(=O)c3ccc(S(=O)(=O)N(C)C4CCCCC4)cc3)sc2c1	none
Cc1nnc(SCC(=O)NCc2ccco2)n1Cc1ccccc1	Apaf-1 act -428 | Rh110 act interf inactive | Apaf-1 act conf inactive
C/C(=N/NC(=O)Cc1cc(=O)[nH][nH]1)c1ccc([N+](=O)[O-])cc1	none
NC(=O)CSc1nc2c(sc3ccccc32)c(=O)n1CCCN1CCOCC1	Apaf-1 act -236 | Rh110 act interf inactive | Apaf-1 act conf inactive
CC(NC(=O)C1CCN(C(=O)c2cccs2)CC1)c1ccc(S(N)(=O)=O)cc1 (stereo unspecified)	none
CCOc1cc(NCc2ccccc2)c2ncn(C(C)C)c2c1	none
CCN(CC)C(=O)[C@H]1CC(CC(=O)NCCCN(C)C)C(=O)N2CCc3c([nH]c4ccccc34)[C@]12C (stereo partly specified)	none
CC(C)[C@H](NC(=O)N1CCC(Cc2ccccc2)CC1)C(=O)O	none
CN(C)CCCN(C(=O)c1ccco1)c1nc2ccc(F)cc2s1	Apaf-1 act -98.5 | Rh110 act interf inactive | Apaf-1 act conf inactive
O=C1C2C3C=CC(CC3)C2C(=O)N1c1cccc(C(F)(F)F)c1 (stereo unspecified)	Apaf-1 act -120 | Rh110 act interf inactive | Apaf-1 act conf inactive
CN(C)S(=O)(=O)c1ccc(NC(=O)CN2CCCC2c2ccc3c(c2)OCCCO3)cc1 (stereo unspecified)	none
CN(C)c1ccc2nc3ccc(=[N+](C)C)cc-3sc2c1	none
COCc1ccc(CN2CCC(C(=O)Nc3cccc(-c4cccc(Cl)c4)c3)CC2)o1	none
O=C(c1ccc(F)cc1)[C@@H]1[C@@H](C(=O)c2ccccc2)[C@@]2(C(=O)Nc3ccccc32)[C@H]2c3ccccc3C=CN12	none
CC(C)(C)N1C(=O)Cc2c1nc(N)c1c(N)nc(N3CCCCC3CO)c(C#N)c21 (stereo unspecified)	none
Cn1nc(-c2ccccn2)nc2c(=O)n(C)c(=O)nc1-2	none

Screening data as filed in PubChem BioAssay.
